According to ChEMBL document CHEMBL2177098, “Synthesis and evaluation of novel ¹⁸F labeled 2-pyridinylbenzoxazole and 2-pyridinylbenzothiazole derivatives as ligands for positron emission tomography (PET) imaging of β-amyloid plaques” (J Med Chem, 2012):

Legend:
Intestine = experiment: Drug uptake in ICR mouse intestine assessed per organ at 370 kBq/100 ul, iv at 10 mins by gamma-counting analysis; assay type: ADME, organism-based; conditions: in vivo
How it was run: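 Male ICR mice (5 weeks, about 20 g) got 18F tracer in saline (370 KBq per 100 μL) via tail vein; n = 5 per time point, killed at 2, 10, 30, 60 min. Organs removed and γ-counted against diluted injectate; expressed as % injected dose per organ.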

Stomach = experiment: Drug uptake in ICR mouse stomach assessed per organ at 370 kBq/100 ul, iv at 60 mins by gamma-counting analysis; assay type: ADME, organism-based; conditions: in vivo, 1 h
How it was run: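 Normal male ICR mice (5 weeks, about 20 g) received the ¹⁸F tracer in saline (370 KBq per 100 μL) by tail-vein injection. Groups of n = 5 were killed at 2, 10, 30 and 60 min. Organs were removed, weighed and γ-counted against diluted aliquots of the injectate, giving % dose per gram. Stomach and intestine were expressed per organ. The brain ratio is 2 min/60 min uptake. Values are mean ± SD.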

Lung [1] = experiment: Drug uptake in ICR mouse lung at 370 kBq/100 ul, iv at 30 mins by gamma-counting analysis; assay type: ADME, organism-based; conditions: in vivo, 0.5 h
How it was run: (§1)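 Male ICR mice (5 weeks, about 20 g) got 18F tracer in saline (370 KBq per 100 μL) via tail vein; n = 5 per time point, killed at 2, 10, 30, 60 min. Organs weighed and γ-counted; percent dose per gram wet tissue from comparison with diluted injectate aliquots.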

Lung [2] = experiment: Drug uptake in ICR mouse lung at 370 kBq/100 ul, iv at 2 mins by gamma-counting analysis; assay type: ADME, organism-based; conditions: in vivo; how it was run: as §1
Spleen [3] = experiment: Drug uptake in ICR mouse spleen at 370 kBq/100 ul, iv at 10 mins by gamma-counting analysis; assay type: ADME, organism-based; conditions: in vivo; how it was run: as §1
Spleen [4] = experiment: Drug uptake in ICR mouse spleen at 370 kBq/100 ul, iv at 2 mins by gamma-counting analysis; assay type: ADME, organism-based; conditions: in vivo; how it was run: as §1
Liver = experiment: Drug uptake in ICR mouse liver at 370 kBq/100 ul, iv at 30 mins by gamma-counting analysis; assay type: ADME, organism-based; conditions: in vivo, 0.5 h; how it was run: as §1
Brain [5] = experiment: Drug uptake in ICR mouse brain at 370 kBq/100 ul, iv at 10 mins by gamma-counting analysis; assay type: ADME, organism-based; conditions: in vivo; how it was run: as §1
Brain [6] = experiment: Drug uptake in ICR mouse brain at 370 kBq/100 ul, iv at 2 mins by gamma-counting analysis; assay type: ADME, organism-based; conditions: in vivo; how it was run: as §1
Blood = experiment: Drug uptake in ICR mouse blood at 370 kBq/100 ul, iv at 2 mins by gamma-counting analysis; assay type: ADME, organism-based; conditions: in vivo; how it was run: as §1
Brain [7] = experiment: Drug uptake in healthy human brain at 370 KBq/100 ul after 1 hr by autoradiographic analysis; assay type: ADME, tissue-based; conditions: in vitro
[8] = Displacement of [125I]-IMPY from amyloid beta (1 to 42) fibrils after 2 hrs by gamma-counting analysis
How it was run: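 Competition binding with aggregated Aβ1-42 fibrils and [125I]IMPY (60000−100000 cpm/100 μL) in 0.05% BSA (1 mL total); inhibitors 10⁻⁴−10^−8.5 M in ethanol. Incubated 37 °C for 2 h, then GF/B vacuum filtration with PBS (0.02 M, pH 7.4) washes and γ counting. Three repeats; IC50 converted to Ki by Cheng−Prusoff.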

[9] = Chemical stability of the compound in saline solution after 6 hrs; assay type: physicochemical; conditions: buffer
How it was run: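 Tracer kept in saline solution at room temperature, and stability followed during storage for up to 6 h.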

- Drug uptake (Intestine): 19.61 %ID
- Drug uptake (Stomach): 3.89 %ID
- Drug uptake (Lung [1]): 2.29 % ID/g
- Drug uptake (Lung [2]): 4.14 % ID/g
- Drug uptake (Spleen [3]): 2.13 % ID/g
- Drug uptake (Spleen [4]): 3.32 % ID/g
- Drug uptake (Liver): 3.95 % ID/g
- Drug uptake (Brain [5]): 2.24 % ID/g
- Drug uptake (Brain [6]): 7.23 % ID/g
- Drug uptake (Blood): 3.36 % ID/g
- Drug uptake (Brain [7]): Not Active
- Ki [8]: 8 nM
- Stability [9]: Stable
Compound: CNc1ccc(-c2nc3cc(OCC[18F])ccc3o2)cn1
